Assay results as given in ChEMBL document CHEMBL4014350, “Alkoxyurea-Based Histone Deacetylase Inhibitors Increase Cisplatin Potency in Chemoresistant Cancer Cell Lines” (J Med Chem, 2017).
Active and inactive are the calls of the source. The rule behind the calls is not given here.

Experiments:
[1] = molecular target: T1, Histone deacetylase 1/6 (Homo sapiens) (UniProt Q13547+Q9UBN7); experiment: Inhibition of HDAC1/HDAC6 in human Cal27CisR cells assessed as potentiation of 5 uM cisplatin-induced cytotoxicity by measuring combination index at 2000 uM preincubated for 48 hrs followed by cisplatin treatment measured after 72 hrs by MTT assay; assay type: cell-based
T1 sequence (Q13547 whole entry, looked up): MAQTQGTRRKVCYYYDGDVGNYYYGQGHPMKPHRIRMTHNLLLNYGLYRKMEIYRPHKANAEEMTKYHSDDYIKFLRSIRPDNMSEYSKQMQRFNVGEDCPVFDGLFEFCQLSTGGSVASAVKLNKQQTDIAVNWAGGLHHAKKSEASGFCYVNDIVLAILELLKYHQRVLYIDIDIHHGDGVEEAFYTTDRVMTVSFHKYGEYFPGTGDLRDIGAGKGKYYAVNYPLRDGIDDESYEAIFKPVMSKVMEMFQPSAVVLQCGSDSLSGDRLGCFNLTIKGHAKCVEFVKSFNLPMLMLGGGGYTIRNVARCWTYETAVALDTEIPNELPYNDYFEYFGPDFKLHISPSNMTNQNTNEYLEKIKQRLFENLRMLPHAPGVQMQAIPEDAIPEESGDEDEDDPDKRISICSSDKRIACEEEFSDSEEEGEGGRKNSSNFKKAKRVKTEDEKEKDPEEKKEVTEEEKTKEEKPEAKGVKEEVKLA
T1 sequence (Q9UBN7 whole entry, looked up): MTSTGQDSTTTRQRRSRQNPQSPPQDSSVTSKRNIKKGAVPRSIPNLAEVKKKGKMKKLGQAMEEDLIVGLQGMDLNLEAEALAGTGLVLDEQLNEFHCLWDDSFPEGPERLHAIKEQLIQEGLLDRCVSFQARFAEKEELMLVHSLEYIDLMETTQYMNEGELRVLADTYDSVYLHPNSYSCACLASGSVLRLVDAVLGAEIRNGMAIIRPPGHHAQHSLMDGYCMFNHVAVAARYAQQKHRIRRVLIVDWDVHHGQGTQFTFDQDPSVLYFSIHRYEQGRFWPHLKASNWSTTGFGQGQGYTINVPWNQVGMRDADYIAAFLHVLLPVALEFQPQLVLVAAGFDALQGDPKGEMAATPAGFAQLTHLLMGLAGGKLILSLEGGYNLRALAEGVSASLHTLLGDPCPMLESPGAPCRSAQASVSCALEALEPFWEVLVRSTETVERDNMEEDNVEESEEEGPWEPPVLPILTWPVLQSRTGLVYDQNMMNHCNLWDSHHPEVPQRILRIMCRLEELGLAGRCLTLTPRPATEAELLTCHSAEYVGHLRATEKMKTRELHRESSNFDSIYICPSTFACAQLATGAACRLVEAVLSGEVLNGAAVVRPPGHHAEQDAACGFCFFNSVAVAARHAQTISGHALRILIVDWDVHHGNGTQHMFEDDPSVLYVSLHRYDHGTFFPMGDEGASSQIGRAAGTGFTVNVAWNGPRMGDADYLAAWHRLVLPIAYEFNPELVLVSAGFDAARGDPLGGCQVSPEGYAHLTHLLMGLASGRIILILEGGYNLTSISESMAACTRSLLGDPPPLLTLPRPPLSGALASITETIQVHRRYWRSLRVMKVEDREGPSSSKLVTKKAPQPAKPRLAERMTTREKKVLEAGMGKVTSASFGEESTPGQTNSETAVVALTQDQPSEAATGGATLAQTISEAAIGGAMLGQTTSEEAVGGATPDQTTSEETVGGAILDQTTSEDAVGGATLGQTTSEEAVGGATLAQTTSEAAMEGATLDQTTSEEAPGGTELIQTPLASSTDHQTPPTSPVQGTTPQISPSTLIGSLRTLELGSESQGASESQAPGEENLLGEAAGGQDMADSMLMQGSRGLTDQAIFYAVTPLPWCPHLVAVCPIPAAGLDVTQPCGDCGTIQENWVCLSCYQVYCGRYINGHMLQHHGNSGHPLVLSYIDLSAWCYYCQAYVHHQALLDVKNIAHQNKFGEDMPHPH
Procedure, shortened: (§1)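 Cal27 and cisplatin-resistant Cal27CisR cells were preincubated with the HDAC inhibitor for 48 h, then given cisplatin in combination. Viability was read by MTT after 72 h. The combination index was computed by the Chou–Talalay method: CI > 1 is antagonism, CI = 1 is additive, and CI < 0.9 is synergism. Points with fraction affected below 0.20 were flagged.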

CAL-27 [2] = experiment: Potentiation of 0.5 uM cisplatin-induced cytotoxicity against human CAL27 cells assessed as decrease in cell viability by measuring combination index at 1500 uM preincubated for 48 hrs followed by cisplatin treatment measured after 72 hrs by MTT assay; assay type: functional; procedure, shortened: as §1
CAL-27 [3] = experiment: Potentiation of 0.316 uM cisplatin-induced cytotoxicity against human CAL27 cells assessed as decrease in cell viability by measuring combination index at 1500 uM preincubated for 48 hrs followed by cisplatin treatment measured after 72 hrs by MTT assay; assay type: functional; conditions: in the assay text read “at 1500 nM” for “at 1500 uM”; procedure, shortened: as §1
CAL-27 [4] = experiment: Potentiation of 1 uM cisplatin-induced cytotoxicity against human CAL27 cells assessed as decrease in cell viability by measuring combination index at 900 uM preincubated for 48 hrs followed by cisplatin treatment measured after 72 hrs by MTT assay; assay type: functional
Procedure, shortened: (§2)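 HDAC inhibitor was added 48 h before cisplatin, then cells were exposed to cisplatin for 72 h and viability was read by MTT assay. Combination index was computed by the Chou–Talalay method: CI > 1 is antagonism, CI = 1 additive, CI < 0.9 synergism. Points with fraction affected below 0.20 were flagged.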

[5] = molecular target: T1, Histone deacetylase 1/6 (Homo sapiens); experiment: Inhibition of HDAC1/HDAC6 in human Cal27CisR cells assessed as potentiation of 3.16 uM cisplatin-induced cytotoxicity by measuring combination index at 900 nM preincubated for 48 hrs followed by cisplatin treatment measured after 72 hrs by MTT assay
Cal27CisR = experiment: Induction of apoptosis in human Cal27CisR cells at 0.5 uM for 48 hrs by propidium iodide dye-based flow cytometry; assay type: functional, cell-based
[6] = molecular target: T1, Histone deacetylase 1/6 (Homo sapiens); experiment: Inhibition of HDAC1/HDAC6 in human Cal27CisR cells assessed as potentiation of 10 uM cisplatin-induced cytotoxicity by measuring combination index at 1000 nM preincubated for 48 hrs followed by cisplatin treatment measured after 72 hrs by MTT assay
CAL-27 [7] = experiment: Potentiation of 2 uM cisplatin-induced cytotoxicity against human CAL27 cells assessed as decrease in cell viability by measuring combination index at 2000 uM preincubated for 48 hrs followed by cisplatin treatment measured after 72 hrs by MTT assay; assay type: functional; conditions: in the assay text read “at 2000 nM” for “at 2000 uM”; procedure, shortened: as §2
[8] = molecular target: T1, Histone deacetylase 1/6 (Homo sapiens); experiment: Inhibition of HDAC1/HDAC6 in human Cal27CisR cells assessed as potentiation of 20 uM cisplatin-induced cytotoxicity by measuring combination index at 1000 nM preincubated for 48 hrs followed by cisplatin treatment measured after 72 hrs by MTT assay
CAL-27 [9] = experiment: Potentiation of 2 uM cisplatin-induced cytotoxicity against human CAL27 cells assessed as decrease in cell viability by measuring combination index at 1000 uM preincubated for 48 hrs followed by cisplatin treatment measured after 72 hrs by MTT assay; assay type: functional; conditions: in the assay text read “at 1000 nM” for “at 1000 uM”; procedure, shortened: as §2
[10] = molecular target: T1, Histone deacetylase 1/6 (Homo sapiens); experiment: Inhibition of HDAC1/HDAC6 in human Cal27CisR cells assessed as potentiation of 10 uM cisplatin-induced cytotoxicity by measuring combination index at 900 nM preincubated for 48 hrs followed by cisplatin treatment measured after 72 hrs by MTT assay
[11] = molecular target: T1, Histone deacetylase 1/6 (Homo sapiens); experiment: Inhibition of HDAC1/HDAC6 in human Cal27CisR cells assessed as potentiation of 1 uM cisplatin-induced cytotoxicity by measuring combination index at 900 uM preincubated for 48 hrs followed by cisplatin treatment measured after 72 hrs by MTT assay; assay type: cell-based
Procedure, shortened: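 Cal27CisR cells preincubated 48 h with the HDAC inhibitor, then exposed to cisplatin for 72 h. Viability read by MTT. Combination index calculated by the Chou–Talalay method: CI > 1 antagonism, CI = 1 additive, CI < 0.9 synergism. Points with fraction affected below 0.20 are flagged. Values are the mean of three experiments.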

CAL-27 [12] = experiment: Potentiation of 0.316 uM cisplatin-induced cytotoxicity against human CAL27 cells assessed as decrease in cell viability by measuring combination index at 1000 uM preincubated for 48 hrs followed by cisplatin treatment measured after 72 hrs by MTT assay; assay type: functional; conditions: in the assay text read “at 1000 nM” for “at 1000 uM”; procedure, shortened: as §1
CAL-27 [13] = experiment: Potentiation of 1 uM cisplatin-induced cytotoxicity against human CAL27 cells assessed as decrease in cell viability by measuring combination index at 1500 uM preincubated for 48 hrs followed by cisplatin treatment measured after 72 hrs by MTT assay; assay type: functional; conditions: in the assay text read “at 1500 nM” for “at 1500 uM”; procedure, shortened: as §1
[14] = molecular target: T1, Histone deacetylase 1/6 (Homo sapiens); experiment: Inhibition of HDAC1/HDAC6 in human Cal27CisR cells assessed as potentiation of 20 uM cisplatin-induced cytotoxicity by measuring combination index at 900 nM preincubated for 48 hrs followed by cisplatin treatment measured after 72 hrs by MTT assay
[15] = molecular target: T1, Histone deacetylase 1/6 (Homo sapiens); experiment: Inhibition of HDAC1/HDAC6 in human Cal27CisR cells assessed as potentiation of 20 uM cisplatin-induced cytotoxicity by measuring combination index at 1500 nM preincubated for 48 hrs followed by cisplatin treatment measured after 72 hrs by MTT assay
[16] = molecular target: T1, Histone deacetylase 1/6 (Homo sapiens); experiment: Inhibition of HDAC1/HDAC6 in human Cal27CisR cells assessed as potentiation of 3.16 uM cisplatin-induced cytotoxicity by measuring combination index at 1500 nM preincubated for 48 hrs followed by cisplatin treatment measured after 72 hrs by MTT assay
CAL-27 [17] = experiment: Potentiation of cisplatin-induced apoptosis in human CAL27 cells at 1 uM preincubated for 48 hrs followed by cisplatin treatment for 6 hrs measured after 24 hrs by propidium iodide dye-based flow cytometry; assay type: functional, cell-based
CAL-27 [18] = experiment: Potentiation of cisplatin-induced apoptosis in human CAL27 cells at 0.5 uM preincubated for 48 hrs followed by cisplatin treatment for 6 hrs measured after 24 hrs by propidium iodide dye-based flow cytometry (reference value: 21.8%); assay type: functional

COc1cc(NC(=O)NOCCCCCC(=O)NO)c2ncccc2c1
CI [1]: 0.59 | CI (CAL-27 [2]): 0.74 | CI (CAL-27 [3]): 0.82 | CI (CAL-27 [4]): 0.54 | CI [5]: 0.79 | Activity (Cal27CisR): inactive | CI [6]: 0.49 | CI (CAL-27 [7]): 0.7 | CI [8]: 0.48 | CI (CAL-27 [9]): 0.41 | CI [10]: 0.43 | CI [11]: < 0.2 | CI (CAL-27 [12]): 0.77 | CI (CAL-27 [13]): 0.64 | CI [14]: 0.49 | CI [15]: 0.62 | CI [16]: 0.52 | Activity (CAL-27 [17]): Active

COc1cc(NC(=O)NOCCCCCC(=O)NO)c2nc(OC)cc(C)c2c1
Activity (CAL-27 [18]): 33.3%
